31 sequences from the array DNA melting data of Ke et al. (doi:10.1101/2024.01.08.574731) can be followed below.

Data set [1] in a line: folding enthalpy; higher = less favourable; fluorescence melt of hairpins on a sequencing array, two-state fit. The settings on record: sodium 0.088 M. The essentials: (§1)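 Bootstrapped two-state fits yielded melting temperature and folding enthalpy for library hairpins. Cy3 fluorescence, with annealed Cy3 and quencher oligos, was imaged on a sequenced MiSeq flow cell in 50 mM Na-HEPES pH 8.0, 25 mM NaCl in 2.5 °C steps up to 60 °C, and normalised to pre-quench Cy3 and to control constructs. Four replicates were combined by inverse variance, and fitted temperatures were raised by 9.35 °C to match UV melts.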

Data set [2] in a line: melting temperature; fluorescence melt of hairpins on a sequencing array, two-state fit, raised by 9.35 °C to match UV melts. Conditions: sodium 0.088 M. The essentials:
as §1

As for GATCGAGGCTCGATC ((((((...)))))), in data set [1], the folding enthalpy was -42.1 kcal/mol. The Tm in data set [2] is 55.5 °C.
For GATCGAGGTATCGATC ((((((....)))))) the same measures were -39.6 kcal/mol and 58.7 °C.
For GATCGAGGTCTCGATC ((((((....)))))) the same measures were -38.5 kcal/mol and 55.8 °C.
The matching figures for GATCGAGGTTCGATC ((((((...)))))): -38.6 kcal/mol and 51.6 °C.
Regarding GATCGAGTTGTCGATC ((((((....)))))), in data set [1], the folding enthalpy is -39.4 kcal/mol. In addition, the Tm in data set [2] was determined as 52.8 °C.
The matching figures for GATCGAGTTTCGATC ((((((...)))))): -31.4 kcal/mol and 53 °C.
For GATCGATACTCGATC ((((((...)))))) the same measures were -41.3 kcal/mol and 51.3 °C.
Consider GATCGATAGATCGATC ((((((....)))))), for which the folding enthalpy in data set [1] was -18.9 kcal/mol. Further, the Tm in data set [2] came out at 61.1 °C.
The matching figures for GATCGATAGTCGATC ((((((...)))))): -30.3 kcal/mol and 48.7 °C.
For GATCGATAGTTCGATC ((((((....)))))) the same measures were -39.3 kcal/mol and 50.8 °C.
The matching figures for GATCGATCATCGATC ((((((...)))))): -33.2 kcal/mol and 50.5 °C.
For the sequence GATCGATCCTTCGATC ((((((....)))))), the folding enthalpy in data set [1] is -45.3 kcal/mol. Also, the Tm in data set [2] was 55.5 °C.
Consider GATCGATCTCTCGATC ((((((....)))))), for which, in data set [1], the folding enthalpy was -41.2 kcal/mol. In addition, the Tm in data set [2] was determined as 51.4 °C.
The matching figures for GATCGATTACTCGATC ((((((....)))))): -47.6 kcal/mol and 51 °C.
The matching figures for GATCGATTCTCGATC ((((((...)))))): -38.8 kcal/mol and 53.3 °C.
GATCGATTGGTCGATC ((((((....)))))): in data set [1], the folding enthalpy is -37.6 kcal/mol. Also, the Tm in data set [2] came to 53.2 °C.
The matching figures for GATCGCAATCGCGATC ((((((....)))))): -32.2 kcal/mol and 67.9 °C.
For GATCGCACACGCGATC ((((((....)))))) the same measures were -38 kcal/mol and 68.2 °C.
Consider GATCGCACGGGCGATC ((((((....)))))), for which the folding enthalpy in data set [1] is -30.9 kcal/mol. Besides, the Tm in data set [2] stood at 67.1 °C.
The matching figures for GATCGCACTCGCGATC ((((((....)))))): -34.7 kcal/mol and 68.4 °C.
With GATCGCAGGCGCGATC ((((((....)))))), the folding enthalpy in data set [1] is -35.1 kcal/mol. Also, in data set [2], the Tm is 68.3 °C.
For GATCGCATAAGCGATC ((((((....)))))) the same measures were -32.5 kcal/mol and 69.2 °C.
For GATCGCCAACGCGATC ((((((....)))))) the same measures were -36.6 kcal/mol and 62.9 °C.
For the sequence GATCGCCACAGCGATC ((((((....)))))), the folding enthalpy in data set [1] is -38.2 kcal/mol. Besides, the Tm in data set [2] was 68.8 °C.
For GATCGCCAGAGCGATC ((((((....)))))) the same measures were -37.6 kcal/mol and 68.3 °C.
As to GATCGCCAGGGCGATC ((((((....)))))), in data set [1], the folding enthalpy was -31 kcal/mol. For the same sequence, the Tm in data set [2] is 68.3 °C.
Consider GATCGCCATTGCGATC ((((((....)))))), for which the folding enthalpy in data set [1] was -38 kcal/mol. The Tm in data set [2] is 67.5 °C.
Turning to GATCGCCCAGGCGATC ((((((....)))))), the folding enthalpy in data set [1] is -25.1 kcal/mol. The Tm in data set [2] is 68.2 °C.
For GATCGCCCCAGCGATC ((((((....)))))) the same measures were -33.5 kcal/mol and 68.5 °C.
The matching figures for GATCGCCCGAGCGATC ((((((....)))))): -37.4 kcal/mol and 67.5 °C.
For GATCGCCGAAAGGCTATC (((.(((....))).))) the same measures were -20.4 kcal/mol and 42.1 °C.
